Assay results: ChEMBL document CHEMBL2390926, “Identification of novel FLT3 kinase inhibitors” (Eur J Med Chem, 2013)
Active and inactive are the calls of the source. The calls are words filed in the database; no cut-off is given here.

Legend:
[1] = molecular target: T1, Tyrosine-protein kinase receptor TYRO3 (Homo sapiens) (UniProt Q06418); assay: Inhibition of TYRO3 (unknown origin) transfected in mouse Ba/F3 cells at 5 uM after 24 hrs; type: cell-based; settings: BaF3
T1 sequence (whole entry): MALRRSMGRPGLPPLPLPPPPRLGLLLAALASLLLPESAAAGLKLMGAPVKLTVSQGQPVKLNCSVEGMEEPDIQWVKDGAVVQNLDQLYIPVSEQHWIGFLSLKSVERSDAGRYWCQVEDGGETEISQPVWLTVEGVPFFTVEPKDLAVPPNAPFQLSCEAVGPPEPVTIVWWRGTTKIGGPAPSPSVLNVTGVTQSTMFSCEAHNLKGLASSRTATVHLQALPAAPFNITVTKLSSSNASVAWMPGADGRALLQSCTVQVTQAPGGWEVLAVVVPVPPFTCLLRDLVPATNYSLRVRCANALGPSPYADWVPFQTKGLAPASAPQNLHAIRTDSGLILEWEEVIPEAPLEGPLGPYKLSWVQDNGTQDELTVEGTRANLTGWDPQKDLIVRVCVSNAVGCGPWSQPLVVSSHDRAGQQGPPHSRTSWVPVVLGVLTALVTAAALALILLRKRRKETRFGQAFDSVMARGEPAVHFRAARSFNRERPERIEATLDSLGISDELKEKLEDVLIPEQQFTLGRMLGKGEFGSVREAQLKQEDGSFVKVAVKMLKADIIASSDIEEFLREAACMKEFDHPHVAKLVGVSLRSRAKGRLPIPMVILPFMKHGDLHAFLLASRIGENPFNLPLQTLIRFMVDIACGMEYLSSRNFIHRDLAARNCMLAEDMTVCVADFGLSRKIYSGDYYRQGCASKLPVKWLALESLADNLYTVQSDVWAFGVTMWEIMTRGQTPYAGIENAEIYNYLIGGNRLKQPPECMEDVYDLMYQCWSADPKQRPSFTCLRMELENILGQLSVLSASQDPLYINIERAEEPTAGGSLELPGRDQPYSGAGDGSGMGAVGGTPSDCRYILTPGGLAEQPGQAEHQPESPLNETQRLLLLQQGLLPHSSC

[2] = molecular target: T2, Megakaryocyte-associated tyrosine-protein kinase (Homo sapiens) (UniProt P42679); assay: Inhibition of MATK1 (unknown origin) transfected in mouse Ba/F3 cells at 5 uM after 24 hrs; type: cell-based; settings: BaF3
T2 sequence (whole entry): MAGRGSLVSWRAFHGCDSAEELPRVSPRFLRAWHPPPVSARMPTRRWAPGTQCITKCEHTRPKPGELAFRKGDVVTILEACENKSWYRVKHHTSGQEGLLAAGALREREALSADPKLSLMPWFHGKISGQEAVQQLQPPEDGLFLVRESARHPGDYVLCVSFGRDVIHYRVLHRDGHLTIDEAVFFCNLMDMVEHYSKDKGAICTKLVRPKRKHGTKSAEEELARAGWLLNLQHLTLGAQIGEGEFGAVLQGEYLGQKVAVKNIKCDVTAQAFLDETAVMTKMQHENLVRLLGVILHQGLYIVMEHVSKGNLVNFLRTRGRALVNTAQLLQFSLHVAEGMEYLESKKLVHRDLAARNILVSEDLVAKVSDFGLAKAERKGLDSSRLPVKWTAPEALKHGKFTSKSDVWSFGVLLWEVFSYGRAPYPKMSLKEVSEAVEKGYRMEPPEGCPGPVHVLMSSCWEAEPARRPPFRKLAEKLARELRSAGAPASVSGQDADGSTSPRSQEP

[3] = molecular target: Tyrosine-protein kinase Fyn (Homo sapiens) (UniProt P06241); assay: Inhibition of FYN (unknown origin) transfected in mouse Ba/F3 cells at 5 uM after 24 hrs; type: cell-based; settings: BaF3
Chain of Tyrosine-protein kinase Fyn (Homo sapiens) (P06241 2-537 limits assumed): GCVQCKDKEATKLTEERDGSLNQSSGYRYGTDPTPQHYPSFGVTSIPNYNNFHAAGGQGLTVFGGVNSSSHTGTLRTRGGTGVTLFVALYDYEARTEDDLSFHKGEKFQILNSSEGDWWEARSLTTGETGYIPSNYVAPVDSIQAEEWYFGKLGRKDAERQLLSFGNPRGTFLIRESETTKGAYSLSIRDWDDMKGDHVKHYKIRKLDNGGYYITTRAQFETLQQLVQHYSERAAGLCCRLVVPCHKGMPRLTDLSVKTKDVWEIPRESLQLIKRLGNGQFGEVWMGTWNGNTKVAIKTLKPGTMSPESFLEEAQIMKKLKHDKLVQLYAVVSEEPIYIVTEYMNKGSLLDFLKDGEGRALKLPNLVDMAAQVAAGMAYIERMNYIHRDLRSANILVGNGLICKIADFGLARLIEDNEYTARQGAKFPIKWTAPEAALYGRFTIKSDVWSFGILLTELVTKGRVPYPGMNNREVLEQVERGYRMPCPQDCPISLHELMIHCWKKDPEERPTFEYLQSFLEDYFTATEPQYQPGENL
Method in brief: (§1)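 Kinase specificity panel: each Ba/F3 line transformed with one of 24 tyrosine kinases depends on that kinase to grow. Cells were given compound at 1 or 5 µM for 24 h, with DMSO as comparator. Percentage growth was read by ATP-lite luminescence and reported as mean ± SEM.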

[4] = molecular target: T3, Ephrin type-A receptor 8 (Homo sapiens) (UniProt P29322); assay: Inhibition of EPHA8 (unknown origin) transfected in mouse Ba/F3 cells at 5 uM after 24 hrs; type: cell-based; settings: BaF3; method in brief: as §1
T3 sequence (whole entry): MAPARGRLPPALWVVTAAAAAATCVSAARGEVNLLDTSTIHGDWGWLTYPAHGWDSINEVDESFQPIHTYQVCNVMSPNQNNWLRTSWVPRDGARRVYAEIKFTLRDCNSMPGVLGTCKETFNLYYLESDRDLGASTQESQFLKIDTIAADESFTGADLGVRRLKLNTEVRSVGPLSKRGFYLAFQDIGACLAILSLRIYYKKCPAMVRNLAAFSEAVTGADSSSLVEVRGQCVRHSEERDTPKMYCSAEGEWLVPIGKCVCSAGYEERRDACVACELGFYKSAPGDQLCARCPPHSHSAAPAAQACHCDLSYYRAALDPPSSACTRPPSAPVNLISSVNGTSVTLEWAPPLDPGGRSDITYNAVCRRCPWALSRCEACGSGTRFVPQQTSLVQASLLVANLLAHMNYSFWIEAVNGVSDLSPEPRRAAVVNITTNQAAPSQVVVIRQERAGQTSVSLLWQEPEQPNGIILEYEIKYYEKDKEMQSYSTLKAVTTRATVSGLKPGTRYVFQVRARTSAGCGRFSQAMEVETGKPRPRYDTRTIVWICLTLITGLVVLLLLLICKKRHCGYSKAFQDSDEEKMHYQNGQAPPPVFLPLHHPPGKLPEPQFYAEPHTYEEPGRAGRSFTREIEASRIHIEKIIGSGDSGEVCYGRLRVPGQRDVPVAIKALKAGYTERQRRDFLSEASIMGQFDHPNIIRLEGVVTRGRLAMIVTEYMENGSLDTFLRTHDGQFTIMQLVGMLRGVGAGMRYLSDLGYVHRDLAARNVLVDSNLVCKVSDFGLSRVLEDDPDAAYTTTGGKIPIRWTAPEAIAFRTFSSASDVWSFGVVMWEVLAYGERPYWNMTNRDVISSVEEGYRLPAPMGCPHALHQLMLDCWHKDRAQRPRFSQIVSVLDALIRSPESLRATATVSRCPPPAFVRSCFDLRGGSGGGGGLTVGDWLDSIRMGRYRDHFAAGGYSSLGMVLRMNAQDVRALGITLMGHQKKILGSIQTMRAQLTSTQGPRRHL

[5] = molecular target: Ephrin type-A receptor 2 (Homo sapiens) (UniProt P29317); assay: Inhibition of EPHA2 (unknown origin) transfected in mouse Ba/F3 cells at 5 uM after 24 hrs; type: cell-based; settings: BaF3; method in brief: as §1
Chain of Ephrin type-A receptor 2 (Homo sapiens) (P29317 whole entry): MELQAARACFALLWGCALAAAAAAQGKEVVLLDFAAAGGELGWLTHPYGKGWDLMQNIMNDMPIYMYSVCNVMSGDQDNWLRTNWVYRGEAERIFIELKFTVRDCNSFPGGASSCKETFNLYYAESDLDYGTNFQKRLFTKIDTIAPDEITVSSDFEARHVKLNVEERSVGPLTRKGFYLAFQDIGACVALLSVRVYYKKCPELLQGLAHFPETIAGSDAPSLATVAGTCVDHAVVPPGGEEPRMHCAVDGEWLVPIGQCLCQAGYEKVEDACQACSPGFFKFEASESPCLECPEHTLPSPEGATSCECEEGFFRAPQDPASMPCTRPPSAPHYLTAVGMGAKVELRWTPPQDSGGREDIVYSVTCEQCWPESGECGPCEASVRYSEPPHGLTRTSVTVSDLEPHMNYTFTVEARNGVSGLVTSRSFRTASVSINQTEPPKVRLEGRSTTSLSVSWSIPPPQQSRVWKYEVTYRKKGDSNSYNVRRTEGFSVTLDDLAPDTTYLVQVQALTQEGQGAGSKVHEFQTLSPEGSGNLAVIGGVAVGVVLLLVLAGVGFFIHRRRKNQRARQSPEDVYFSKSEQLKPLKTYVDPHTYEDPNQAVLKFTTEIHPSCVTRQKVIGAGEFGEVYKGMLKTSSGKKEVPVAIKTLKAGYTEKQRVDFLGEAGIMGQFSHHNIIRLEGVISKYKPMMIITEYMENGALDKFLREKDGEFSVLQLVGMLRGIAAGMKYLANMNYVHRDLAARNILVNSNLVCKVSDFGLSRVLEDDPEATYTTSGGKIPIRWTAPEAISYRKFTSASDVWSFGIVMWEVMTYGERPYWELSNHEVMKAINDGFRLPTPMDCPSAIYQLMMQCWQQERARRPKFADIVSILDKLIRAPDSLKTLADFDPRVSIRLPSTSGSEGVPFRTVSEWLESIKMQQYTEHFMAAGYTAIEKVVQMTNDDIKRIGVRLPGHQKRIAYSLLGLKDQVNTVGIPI

BaF3 = assay: Cytotoxicity against mouse BA/F3 cells transfected with FLT3-ITD-G697R at 1 uM after 24 hrs by plate reader analysis; type: functional, cell-based

| Structure (SMILES) | inhibition [1] | inhibition [2] | inhibition [3] | inhibition [4] | inhibition [5] | Activity (BaF3) |
| --- | --- | --- | --- | --- | --- | --- |
| Cc1ccc(-n2cnc3cc(Nc4nnc(C)c5ccccc45)ccc32)cc1 | inactive | inactive | inactive | inactive | inactive | Active |
| COc1ccc(C(=O)Nc2cc(-c3ccccc3)[nH]n2)cc1 | – | – | – | – | – | Active |
| Fc1ccc(-c2n[nH]cc2-c2ccncc2)cc1Cl | inactive | inactive | inactive | Active | inactive | – |
